Assay results: ChEMBL document CHEMBL4190409, “New somatostatin-drug conjugates for effective targeting pancreatic cancer” (Bioorg Med Chem, 2018)
Active and inactive are the calls of the source. The rule behind the calls is not given here. Peptide text beside a SMILES is read from it.

Experiments:
[1] = target: T1, Somatostatin receptor type 2 (Homo sapiens, UniProt P30874); assay: Agonist activity at SSTR2 (unknown origin) expressed in HEK293 cells assessed as inhibition of forskolin-induced CRE promoter activity at 10 to 1000 nM by luciferase reporter gene assay; format: functional, cell-based
How it was run: (§1)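 HEK-293 cells (70,000/well) co-transfected via JetPei with CRE-luciferase reporter, β-galactosidase construct and one SSTR subtype vector (empty pcDNA3.1 control). After 1 day, treated with 10 µM forskolin alone or with peptide. Luminescence read relative to forskolin alone and normalized to β-galactosidase (ONPG). Triplicates, representative of three experiments.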

[2] = target: T2, Somatostatin receptor type 3 (Homo sapiens, UniProt P32745); assay: Agonist activity at SSTR3 (unknown origin) expressed in HEK293 cells assessed as inhibition of forskolin-induced CRE promoter activity at 10 to 1000 nM by luciferase reporter gene assay; format: functional, cell-based; how it was run: as §1
PANC-1 [3] = assay: Cytotoxicity against human PANC1 cells after 72 hrs by XTT assay; format: functional, cell-based; details: PANC-1, 72 h
How it was run: (§2)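 Cells seeded at 5-10 x 10^4 cells/mL and preincubated 24 h, then washed and given fresh medium with a concentration series for 48 h or 72 h. XTT added for a further 2-4 h, absorbance read at 480 and 680 nm. % growth inhibition taken against medium+solvent and solvent-free controls. DMSO final <0.05%. Tetraplicates, each experiment run twice.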

CAPAN-1 [4] = assay: Cytotoxicity against human Capan1 cells after 48 hrs by XTT assay; format: functional, cell-based; details: CAPAN-1, 48 h; how it was run: as §2
PANC-1 [5] = assay: Cytotoxicity against human PANC1 cells after 48 hrs by XTT assay; format: functional, cell-based; details: PANC-1, 48 h; how it was run: as §2
CAPAN-1 [6] = assay: Cytotoxicity against human Capan1 cells after 72 hrs by XTT assay; format: functional, cell-based; details: CAPAN-1, 72 h; how it was run: as §2
[7] = Half life in IMDM culture medium by LC-MS analysis; format: physicochemical
How it was run: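 Conjugate stock (10 µl) added to 1 ml IMDM (DME-based, 20% bovine serum) at 37°C. Aliquots taken at 1, 3, 6, 24, 48, 72 and 96 h, quenched with 2.5 vol ethanol, centrifuged, filtered and analysed by LC-MS. At least three measurements.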

[8] = target: T3, Somatostatin receptor type 4 (Homo sapiens, UniProt P31391); assay: Agonist activity at SSTR4 (unknown origin) expressed in HEK293 cells assessed as inhibition of forskolin-induced CRE promoter activity at 10 to 1000 nM by luciferase reporter gene assay; format: functional, cell-based; how it was run: as §1
[9] = Drug uptake in kidney of athymic nude mouse xenografted with human PANC1 cells at 120 mg/kg, iv measured after 24 hrs by fluorescent microscopic analysis; format: ADME, organism-based; details: in vivo
How it was run: (§3)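 Five-week-old athymic nude mice inoculated subcutaneously in the dorsal left side with Panc-1 cells. When tumours reached 100 mm3, FITC-labelled peptide or peptide–CPT conjugate was given intravenously at 120 mg/kg as a single dose. At 24 h, tumour, spleen, pancreas, kidney and liver were excised and fluorescence was imaged by microscopy with a CCD camera.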

[10] = target: T4, Somatostatin receptor type 1 (Homo sapiens, UniProt P30872); assay: Agonist activity at SSTR1 (unknown origin) expressed in HEK293 cells assessed as inhibition of forskolin-induced CRE promoter activity at 10 to 1000 nM by luciferase reporter gene assay; format: functional, cell-based; how it was run: as §1
[11] = Drug uptake in tumor of athymic nude mouse xenografted with human PANC1 cells at 120 mg/kg, iv measured after 24 hrs by fluorescent microscopic analysis; format: ADME, organism-based, Neoplasm; details: in vivo; how it was run: as §3
[12] = Drug uptake in pancreas of athymic nude mouse xenografted with human PANC1 cells at 120 mg/kg, iv measured after 24 hrs by fluorescent microscopic analysis; format: ADME, organism-based; details: in vivo; how it was run: as §3
[13] = target: T5, Somatostatin receptor type 5 (Homo sapiens, UniProt P35346); assay: Agonist activity at SSTR5 (unknown origin) expressed in HEK293 cells assessed as inhibition of forskolin-induced CRE promoter activity at 10 to 1000 nM by luciferase reporter gene assay; format: functional, cell-based; how it was run: as §1
[14] = target: T5, Somatostatin receptor type 5; assay: Drug uptake in HEK293 cells co-expressing SSTR5 (unknown origin) and RFP assessed as SSTR5-mediated drug accumulation by measuring mean fluorescence intensity measured after 30 mins by fluorescence microscopic analysis (reference value: 1.1); format: ADME, cell-based; details: hek293, 0.5 h
[15] = target: T1, Somatostatin receptor type 2; assay: Drug uptake in HEK293 cells co-expressing SSTR2 (unknown origin) and RFP assessed as SSTR2-mediated drug accumulation by measuring mean fluorescence intensity at 400 nM measured after 15 mins in presence of SSTR2 agonist octreotide by fluorescence assay; format: cell-based; details: hek293, 0.25 h, 0.4 µM
How it was run: (§4)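 FITC-peptide at 400 nM then added for 15 min. FITC/RFP fluorescence imaged; mean fluorescence intensity of FITC+ cells quantified (n = 10), representative of three experiments.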

[16] = target: T4, Somatostatin receptor type 1; assay: Drug uptake in HEK293 cells co-expressing SSTR1 (unknown origin) and RFP assessed as SSTR1-mediated drug accumulation by measuring mean fluorescence intensity measured after 30 mins by fluorescence microscopic analysis (reference value: 1.1); format: ADME, cell-based; details: hek293, 0.5 h
[17] = target: T1, Somatostatin receptor type 2; assay: Drug uptake in HEK293 cells co-expressing SSTR2 (unknown origin) and RFP assessed as SSTR2-mediated drug accumulation by measuring mean fluorescence intensity measured after 30 mins by fluorescence microscopic analysis (reference value: 1.1); format: ADME, cell-based; details: hek293, 0.5 h
[18] = target: T2, Somatostatin receptor type 3; assay: Drug uptake in HEK293 cells co-expressing SSTR3 (unknown origin) and RFP assessed as SSTR3-mediated drug accumulation by measuring mean fluorescence intensity measured after 30 mins by fluorescence microscopic analysis (reference value: 1.1); format: ADME, cell-based; details: hek293, 0.5 h
[19] = target: T3, Somatostatin receptor type 4; assay: Drug uptake in HEK293 cells co-expressing SSTR4 (unknown origin) and RFP assessed as SSTR4-mediated drug accumulation by measuring mean fluorescence intensity measured after 30 mins by fluorescence microscopic analysis (reference value: 1.1); format: ADME, cell-based; details: hek293, 0.5 h
[20] = target: T3, Somatostatin receptor type 4; assay: Drug uptake in HEK293 cells co-expressing SSTR4 (unknown origin) and RFP assessed as SSTR4-mediated drug accumulation by measuring mean fluorescence intensity at 400 nM measured after 15 mins in presence of SSTR2 agonist octreotide by fluorescence assay; format: cell-based; details: hek293, 0.25 h, 0.4 µM; how it was run: as §4

T4 sequence (P30872 whole entry): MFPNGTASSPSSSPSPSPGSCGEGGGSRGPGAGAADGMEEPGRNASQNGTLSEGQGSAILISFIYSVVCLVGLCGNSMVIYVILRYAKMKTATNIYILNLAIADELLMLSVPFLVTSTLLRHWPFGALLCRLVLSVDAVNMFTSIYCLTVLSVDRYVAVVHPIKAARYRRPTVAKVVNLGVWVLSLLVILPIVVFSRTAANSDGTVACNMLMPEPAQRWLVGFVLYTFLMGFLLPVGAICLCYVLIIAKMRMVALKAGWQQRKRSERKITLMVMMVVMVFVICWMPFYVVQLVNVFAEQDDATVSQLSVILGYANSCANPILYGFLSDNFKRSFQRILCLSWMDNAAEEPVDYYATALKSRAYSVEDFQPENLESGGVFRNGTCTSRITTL
T5 sequence (P35346 whole entry): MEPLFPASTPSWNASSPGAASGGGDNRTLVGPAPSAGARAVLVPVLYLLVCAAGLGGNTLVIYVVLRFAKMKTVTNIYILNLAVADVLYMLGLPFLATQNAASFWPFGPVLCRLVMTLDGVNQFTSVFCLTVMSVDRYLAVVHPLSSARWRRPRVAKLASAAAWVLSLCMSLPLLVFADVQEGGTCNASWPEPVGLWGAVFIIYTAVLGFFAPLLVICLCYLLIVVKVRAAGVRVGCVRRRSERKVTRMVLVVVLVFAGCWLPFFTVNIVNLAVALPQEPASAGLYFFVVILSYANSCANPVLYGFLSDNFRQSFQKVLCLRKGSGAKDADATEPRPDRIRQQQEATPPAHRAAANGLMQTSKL
T3 sequence (P31391 whole entry): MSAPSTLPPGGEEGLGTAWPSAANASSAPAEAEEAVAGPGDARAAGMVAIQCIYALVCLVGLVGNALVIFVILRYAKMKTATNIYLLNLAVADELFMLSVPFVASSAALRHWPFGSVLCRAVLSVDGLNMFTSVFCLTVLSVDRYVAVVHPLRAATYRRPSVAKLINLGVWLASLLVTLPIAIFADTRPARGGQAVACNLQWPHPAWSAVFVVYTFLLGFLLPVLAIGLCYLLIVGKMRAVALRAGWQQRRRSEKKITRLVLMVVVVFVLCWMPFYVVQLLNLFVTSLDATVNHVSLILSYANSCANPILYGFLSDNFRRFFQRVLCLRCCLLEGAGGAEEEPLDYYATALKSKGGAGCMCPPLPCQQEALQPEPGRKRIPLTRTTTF
T1 sequence (P30874 whole entry): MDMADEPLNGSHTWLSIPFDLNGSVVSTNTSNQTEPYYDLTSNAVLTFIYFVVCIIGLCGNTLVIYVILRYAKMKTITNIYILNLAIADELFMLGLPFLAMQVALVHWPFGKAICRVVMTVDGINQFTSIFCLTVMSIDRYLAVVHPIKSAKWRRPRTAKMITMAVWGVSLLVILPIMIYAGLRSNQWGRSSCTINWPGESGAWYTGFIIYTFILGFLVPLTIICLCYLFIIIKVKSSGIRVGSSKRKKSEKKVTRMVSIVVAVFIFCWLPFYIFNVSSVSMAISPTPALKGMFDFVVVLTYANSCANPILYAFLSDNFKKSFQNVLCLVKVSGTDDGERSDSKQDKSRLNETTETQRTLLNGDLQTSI
T2 sequence (P32745 whole entry): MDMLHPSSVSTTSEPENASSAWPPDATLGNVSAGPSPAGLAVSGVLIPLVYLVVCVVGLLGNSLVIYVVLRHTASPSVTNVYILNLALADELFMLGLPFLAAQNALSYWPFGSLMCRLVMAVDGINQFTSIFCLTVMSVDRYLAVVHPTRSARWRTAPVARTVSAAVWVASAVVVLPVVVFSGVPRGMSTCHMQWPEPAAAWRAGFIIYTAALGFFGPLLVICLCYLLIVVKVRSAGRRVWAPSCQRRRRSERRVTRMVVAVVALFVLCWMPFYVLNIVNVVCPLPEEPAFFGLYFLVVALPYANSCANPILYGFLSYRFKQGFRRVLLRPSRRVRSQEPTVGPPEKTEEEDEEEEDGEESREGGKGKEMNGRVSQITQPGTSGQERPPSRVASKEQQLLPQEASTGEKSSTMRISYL

Structure (SMILES) | IC50 (PANC-1 [3]) [µM] | IC50 (CAPAN-1 [4]) [µM] | IC50 (PANC-1 [5]) [µM] | IC50 (CAPAN-1 [6]) [µM] | half-life [7] [h] | other results
C[C@@H](O)[C@@H]1NC(=O)[C@H](CCCCN)NC(=O)[C@@H](Cc2c[nH]c3ccccc23)NC(=O)[C@H](Cc2ccccc2)NC(=O)[C@@H](NC(=O)[C@H](N)Cc2ccccc2)CSSC[C@@H](C(=O)N[C@H](CO)[C@@H](C)O)NC1=O |  |  |  |  |  | inhibition [1]: Active; inhibition [2]: Active
COc1cc(C2c3[nH]c4ccccc4c3CC3COC(=O)N32)cc(OC)c1OC(=O)NCCCC(=O)N[C@H](Cc1ccccc1)C(=O)N[C@@H](CCCNC(=N)N)C(=O)N[C@H]1CSSCCN(CC(N)=O)C(=O)[C@H](Cc2ccccc2)NC(=O)[C@H]([C@@H](C)O)NC(=O)[C@H](CCCCN)NC(=O)[C@@H](Cc2c[nH]c3ccccc23)NC(=O)[C@H](Cc2ccccc2)NC1=O (stereo partly drawn) | 0.14 | 1.47 | 0.27 | 1.43 | 3 | 
C[C@@H](O)[C@@H]1NC(=O)[C@H](CCCCN)NC(=O)[C@H](Cc2c[nH]c3ccccc23)NC(=O)[C@@H](Cc2c[nH]c3ccccc23)NC(=O)[C@H](Cc2ccccc2)NC(=O)[C@@H](NC(=O)[C@H](N)Cc2ccccc2)CSSCCN(CC(N)=O)C(=O)[C@H](Cc2ccccc2)NC1=O | > 50 | > 50 | > 50 | > 50 |  | 
C[C@@H](O)[C@@H]1NC(=O)[C@H](CCCCN)NC(=O)[C@@H](Cc2c[nH]c3ccccc23)NC(=O)[C@H](Cc2ccccc2)NC(=O)[C@@H](NC(=O)[C@H](CCCNC(=N)N)NC(=O)[C@H](N)Cc2ccccc2)CSSCCN(CC(N)=O)C(=O)[C@H](Cc2ccccc2)NC1=O (HELM PEPTIDE1{[dF].R.C.F.[dW].K.T.F.[O=C(CN(CCS[*:3])[*:1])[*:2]].[am]}$PEPTIDE1,PEPTIDE1,3:R3-9:R3$$$V2.0) | > 50 | > 50 | > 50 | > 50 |  | 
COc1ccc(/C=C\c2cc(OC)c(OC)c(OC)c2)cc1O [COMBRETASTATIN A4] | 0.16 | 0.84 |  |  |  | 
C[C@@H](O)[C@@H]1NC(=O)[C@H](CCCCN)NC(=O)[C@@H](Cc2c[nH]c3ccccc23)NC(=O)[C@H](Cc2ccccc2)NC(=O)[C@@H](NC(=O)[C@H](CCCNC(=N)N)NC(=O)[C@@H](Cc2ccccc2)NC(=O)CCCNC(=S)Nc2ccc(-c3c4ccc(=O)cc-4oc4cc(O)ccc34)c(C(=O)O)c2)CSSCCN(CC(N)=O)C(=O)[C@H](Cc2ccccc2)NC1=O |  |  |  |  |  | inhibition [8]: Active; inhibition [1]: Active; Drug uptake [9]: Active; inhibition [10]: inactive; Drug uptake [11]: Active; Drug uptake [12]: Not Active; inhibition [13]: Active; inhibition [2]: Active
COc1cc([C@@H]2c3[nH]c4ccccc4c3C[C@H]3COC(=O)N32)cc(OC)c1O | 0.61 | 1.57 |  | 1.23 |  | 
COc1cc(C2c3[nH]c4ccccc4c3CC3COC(=O)N32)cc(OC)c1OC(=O)NCCCC(=O)N[C@H](Cc1ccccc1)C(=O)N[C@H]1CSSCCN(CC(N)=O)C(=O)[C@H](Cc2ccccc2)NC(=O)[C@H]([C@@H](C)O)NC(=O)[C@H](CCCCN)NC(=O)[C@H](Cc2c[nH]c3ccccc23)NC(=O)[C@@H](Cc2c[nH]c3ccccc23)NC(=O)[C@H](Cc2ccccc2)NC1=O (stereo partly drawn) | 2.13 | 0.25 | 2.98 | 0.09 | 5 | 
C[C@@H](O)[C@@H]1NC(=O)[C@H](CCCCN)NC(=O)[C@H](Cc2c[nH]c3ccccc23)NC(=O)[C@@H](Cc2c[nH]c3ccccc23)NC(=O)[C@H](Cc2ccccc2)NC(=O)[C@@H](NC(=O)[C@@H](Cc2ccccc2)NC(=O)CCCNC(=S)Nc2ccc(-c3c4ccc(=O)cc-4oc4cc(O)ccc34)c(C(=O)O)c2)CSSCCN(CC(N)=O)C(=O)[C@H](Cc2ccccc2)NC1=O |  |  |  |  |  | inhibition [8]: Active; inhibition [1]: Active; Flu intensity [14]: 48.8; Flu intensity [15]: 0.9; Flu intensity [16]: 0.9; Flu intensity [17]: 6.7; inhibition [10]: inactive; Flu intensity [18]: 42.1; Flu intensity [19]: 32.4; Flu intensity [20]: 21.1; inhibition [13]: Active; inhibition [2]: Active
CC[C@@]1(O)C(=O)OCc2c1cc1n(c2=O)Cc2cc3ccccc3nc2-1 [CAMPTOTHECIN] | 0.09 |  | 0.18 | 0.21 |  | 
COc1cc(/C=C\c2ccc(ON[C@H](Cc3ccccc3)C(=O)N[C@@H](CCCNC(=N)N)C(=O)N[C@H]3CSSCCN(CC(N)=O)C(=O)[C@H](Cc4ccccc4)NC(=O)[C@H]([C@@H](C)O)NC(=O)[C@H](CCCCN)NC(=O)[C@@H](Cc4c[nH]c5ccccc45)NC(=O)[C@H](Cc4ccccc4)NC3=O)c(OC(=O)NCCCC(C)=O)c2)cc(OC)c1OC | 1.17 | 0.67 | 1.72 | 0.52 | 15 | 
COc1ccc(/C=C\c2cc(OC)c(OC)c(OC)c2)cc1OC(=O)NCCCC(=O)N[C@H](Cc1ccccc1)C(=O)N[C@H]1CSSCCN(CC(N)=O)C(=O)[C@H](Cc2ccccc2)NC(=O)[C@H]([C@@H](C)O)NC(=O)[C@H](CCCCN)NC(=O)[C@H](Cc2c[nH]c3ccccc23)NC(=O)[C@@H](Cc2c[nH]c3ccccc23)NC(=O)[C@H](Cc2ccccc2)NC1=O | 1.19 | 2.56 | 2.67 | 2.09 | 18 | 
